Data: article PMC8842743 (Journal of Alzheimer's Disease Reports, 2022)

Legend:
[1] = test system: CSF Aβ1–40 and Aβ1–42 in healthy subjects; test: Clinical single-dose CSF Aβ pharmacodynamics; type: in vivo, human
In short: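 Healthy subjects received single doses of 1.6, 10 or 26 mg or placebo. Serial CSF was drawn through an indwelling subarachnoid lumbar catheter from 4 h pre-dose to 36 h post-dose. For each subject, the time of the lowest observed Aβ1–40 and Aβ1–42 concentration, the change from baseline at nadir and the 24 h time-averaged change from baseline were reported.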

[2] = Brain homogenate protein binding; type: in vitro ADME, mouse; settings: equilibrium dialysis
In short: (§1)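 Fraction unbound was determined in vitro by equilibrium dialysis of mouse brain homogenate or dog plasma. Unbound concentrations were derived by multiplying the total measured concentrations by this fraction unbound.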

[3] = test system: healthy subjects; test: Clinical safety: adverse events, ECG, laboratory tests; type: in vivo, human
[4] = molecular target: Porcine gastric mucosa pepsin (Sus scrofa, UniProt P00791); test: Pepsin FRET assay; type: biochemical; settings: read-out: Pepsin FRET Assay Absolute IC50; n = 2; value (SD)
Sequence of Porcine gastric mucosa pepsin (P00791 60-385): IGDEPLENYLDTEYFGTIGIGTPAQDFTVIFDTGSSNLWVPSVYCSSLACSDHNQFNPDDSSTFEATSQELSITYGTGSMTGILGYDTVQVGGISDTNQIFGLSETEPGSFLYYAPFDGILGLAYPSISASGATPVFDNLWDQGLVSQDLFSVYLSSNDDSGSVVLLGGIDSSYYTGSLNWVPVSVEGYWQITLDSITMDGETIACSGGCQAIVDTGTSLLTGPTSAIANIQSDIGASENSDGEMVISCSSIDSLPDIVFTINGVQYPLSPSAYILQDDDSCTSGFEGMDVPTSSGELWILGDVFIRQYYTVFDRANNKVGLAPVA

[5] = test system: PDAPP primary cortical neurons; test: PDAPP neuronal cytotoxicity; type: cell-based, mouse
In short: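 Primary cortical neurons from gestational-day-16 PDAPP (APP V717F) embryos were grown at 15×10^4 cells/well in DMEM/F12 (1:1) with B27. Cells were exposed to test compound for 24 h at 37°C. Viability was read by MTT assay as absorbance at 595 nm.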

[6] = Dog plasma protein binding; type: in vitro ADME; settings: equilibrium dialysis of dog plasma
In short: as §1

[7] = test system: CSF Aβ1–40, Aβ1–42, sAβPPα, sAβPPβ in healthy subjects; test: Clinical multiple-dose CSF pharmacodynamics; type: in vivo, human
[8] = Plasma and CSF pharmacokinetics in beagle dogs; type: in vivo, dog
[9] = test system: Aβ1-x, C99, sAβPPβ in PDAPP mice; test: In vivo pharmacodynamics in PDAPP mice; set-up: species or system mouse; settings: 3.0 mg/kg oral
In short: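 Young (2–3 months) female PDAPP mice (n = 6–8 per group) got a single oral gavage of vehicle (7% Pharmasolve, 10 mL/kg) or 0.3, 1.0 or 3.0 mg/kg. Hippocampal and cortical Aβ1–x, C99 and sAβPPβ were measured in brain extracts 3 h post-dose. In a time course (3.0 mg/kg, n = 6), hippocampal and CSF Aβ1–x were measured at 3, 6, 9 and 12 h. Statistics: ANOVA, then Tukey post hoc, p < 0.05.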

[10] = test system: patients with mild AD; settings: Phase II study; cited from earlier work
[11] = 1 mg daily for 14 days, 24 h after final dose
[12] = 26 mg daily for 14 days, samples below LLOQ assigned one-half the LLOQ

SMILES: COc1cnc(C(=O)Nc2ccc(F)c([C@]34CN(c5ncc(F)cn5)C[C@H]3CSC(N)=N4)c2)cn1 [LY3202626]
- CSF Aβ1–42 mean reduction from baseline at nadir ([1]; single dose 1.6 mg): –33.4%
- time of mean nadir of CSF Aβ1–42 ([1]; single dose 1.6 mg): approximately 10 h
- CSF Aβ1–42 mean reduction from baseline at nadir ([1]; single dose 26 mg): –71.6%
- time of mean nadir of CSF Aβ1–42 ([1]; single dose 26 mg): approximately 28 h
- free fraction in brain homogenate [2]: 0.026
- tolerability ([3]; Phase 1 study): generally well tolerated
- clinical laboratory tests, including liver functions tests ([3]; healthy subjects, Phase 1): no clinically significant findings
- electrocardiograms (including QTc interval), ophthalmologic examinations, alertness and attention ([3]; healthy subjects, Phase 1): no clinically significant changes
- Abnormal dreams: number of adverse events (number of subjects) ([3]; multiple doses 1 mg, N = 9): 1 (1)
- Burning sensation: number of adverse events (number of subjects) ([3]; multiple doses 1 mg, N = 9): 1 (1)
- Constipation: number of adverse events (number of subjects) ([3]; multiple doses 1 mg, N = 9): 0 (0)
- Dizziness: number of adverse events (number of subjects) ([3]; multiple doses 1 mg, N = 9): 0 (0)
- Dysgeusia: number of adverse events (number of subjects) ([3]; multiple doses 1 mg, N = 9): 1 (1)
- Feces discoloured: number of adverse events (number of subjects) ([3]; multiple doses 1 mg, N = 9): 0 (0)
- Headache: number of adverse events (number of subjects) ([3]; multiple doses 1 mg, N = 9): 0 (0)
- Memory impairment: number of adverse events (number of subjects) ([3]; multiple doses 1 mg, N = 9): 0 (0)
- Nightmare: number of adverse events (number of subjects) ([3]; multiple doses 1 mg, N = 9): 1 (1)
- Post-lumbar puncture syndrome: number of adverse events (number of subjects) ([3]; multiple doses 1 mg, N = 9): 1 (1)
- Postural orthostatic tachycardia syndrome: number of adverse events (number of subjects) ([3]; multiple doses 1 mg, N = 9): 0 (0)
- Sunburn: number of adverse events (number of subjects) ([3]; multiple doses 1 mg, N = 9): 0 (0)
- Abnormal dreams: number of adverse events (number of subjects) ([3]; multiple doses 6 mg, N = 9): 0 (0)
- Burning sensation: number of adverse events (number of subjects) ([3]; multiple doses 6 mg, N = 9): 0 (0)
- Constipation: number of adverse events (number of subjects) ([3]; multiple doses 6 mg, N = 9): 1 (1)
- Dizziness: number of adverse events (number of subjects) ([3]; multiple doses 6 mg, N = 9): 0 (0)
- Dysgeusia: number of adverse events (number of subjects) ([3]; multiple doses 6 mg, N = 9): 0 (0)
- Feces discoloured: number of adverse events (number of subjects) ([3]; multiple doses 6 mg, N = 9): 2 (2)
- Headache: number of adverse events (number of subjects) ([3]; multiple doses 6 mg, N = 9): 0 (0)
- Memory impairment: number of adverse events (number of subjects) ([3]; multiple doses 6 mg, N = 9): 0 (0)
- Nightmare: number of adverse events (number of subjects) ([3]; multiple doses 6 mg, N = 9): 0 (0)
- Post-lumbar puncture syndrome: number of adverse events (number of subjects) ([3]; multiple doses 6 mg, N = 9): 0 (0)
- Postural orthostatic tachycardia syndrome: number of adverse events (number of subjects) ([3]; multiple doses 6 mg, N = 9): 0 (0)
- Sunburn: number of adverse events (number of subjects) ([3]; multiple doses 6 mg, N = 9): 0 (0)
- Abnormal dreams: number of adverse events (number of subjects) ([3]; multiple doses 26 mg, n = 9): 0 (0)
- Burning sensation: number of adverse events (number of subjects) ([3]; multiple doses 26 mg, n = 9): 0 (0)
- Constipation: number of adverse events (number of subjects) ([3]; multiple doses 26 mg, n = 9): 0 (0)
- Dizziness: number of adverse events (number of subjects) ([3]; multiple doses 26 mg, n = 9): 2 (2)
- Dysgeusia: number of adverse events (number of subjects) ([3]; multiple doses 26 mg, n = 9): 0 (0)
- Feces discoloured: number of adverse events (number of subjects) ([3]; multiple doses 26 mg, n = 9): 9 (9)
- Headache: number of adverse events (number of subjects) ([3]; multiple doses 26 mg, n = 9): 0 (0)
- Memory impairment: number of adverse events (number of subjects) ([3]; multiple doses 26 mg, n = 9): 1 (1)
- Nightmare: number of adverse events (number of subjects) ([3]; multiple doses 26 mg, n = 9): 0 (0)
- Post-lumbar puncture syndrome: number of adverse events (number of subjects) ([3]; multiple doses 26 mg, n = 9): 0 (0)
- Postural orthostatic tachycardia syndrome: number of adverse events (number of subjects) ([3]; multiple doses 26 mg, n = 9): 1 (1)
- Sunburn: number of adverse events (number of subjects) ([3]; multiple doses 26 mg, n = 9): 0 (0)
- serious adverse events ([3]; up to a single dose of 45 mg or multiple doses of 26 mg): no serious adverse events
- IC50 [4]: > 14 µM
- EC50 ([5]; read-out: EC50 for inducing cytotoxicity in PDAPP neurons, MTT): > 100 µM
- IC50 ([5]; read-out: PDAPP 1° Neuron Cytotox Relative IC50, n = 1/7): > 100 µM
- dog plasma free fraction [6]: 0.009
- decrease in CSF Aβ1–40 from baseline [7, 11]: approximately 50%
- decrease in CSF Aβ1–42 from baseline [7, 11]: approximately 50%
- lowering of CSF Aβ species, modeling of the clinical data ([7]; 12 mg QD): at least 90%
- increase in CSF sAβPPα from baseline ([7]; 26 mg daily for 14 days): 111%
- reduction in CSF sAβPPβ from baseline ([7]; 26 mg daily for 14 days): 92.7%
- reduction in CSF Aβ1–40 from baseline [7, 12]: approximately 94%
- reduction in CSF Aβ1–42 from baseline [7, 12]: approximately 94%
- decrease in CSF sAβPPβ ([7]; multiple doses of 6 mg): more than 70%
- mean CSF AUC (3–9 h) ([8]; 1.5 mg/kg oral): 0.025 µM·h
- mean free plasma AUC (3–9 h) ([8]; 1.5 mg/kg oral): 0.028 µM·h
- plasma AUC(0-∞) ([8]; 1.5 mg/kg oral, mean±SD): 10.812 ± 5.195 µM·h
- Cmax ([8]; read-out: maximum plasma concentration (Cmax), 1.5 mg/kg oral, mean±SD): 2990 ± 750 nM
- Cortex C99 decrease vs vehicle ([9]; 3 h): 65%
- Cortex sAβPPβ decrease vs vehicle ([9]; 3 h): 34%
- CSF Aβ1-X reduction vs vehicle, time course ([9]; 3 hrs): 75%
- hepatotoxicity [10]: no evidence of hepatotoxicity
